Published values of several laboratories.
Compare with care: the assays were run in different laboratories.

| SMILES | target or system | test | system | conditions | endpoint | result |
| --- | --- | --- | --- | --- | --- | --- |
| CC(C)CC(=O)OC[C@H]1O[C@@](C#N)(c2ccc3c(N)ncnn23)[C@H](O)[C@@H]1O |  | metabolic stability | rat, blood | 5 µM, whole blood | half-life | 0.761 min |
| CC(C)=CCC[C@](C)(O[C@@H]1O[C@H](CO)[C@@H](O)[C@H](O)[C@H]1O)[C@H]1CC[C@]2(C)[C@@H]1[C@H](O)C[C@@H]1[C@@]3(C)CC[C@H](O)C(C)(C)[C@@H]3CC[C@]12C |  |  | mouse, plasma | intravenous, 2 mg/kg | AUC(0-t) | 1080 ng·h/mL |
| COc1cc(C(=O)c2nc(-c3cccc4[nH]ccc34)c[nH]2)cc(OC)c1OC |  | chemical stability | PBS | 5 µM, pH 6 | half-life | > 1020 min |
| CC[C@H](C)[C@H](NC(=O)[C@H](Cc1ccccc1)NC(=O)[C@H](CCC(=O)O)NC(=O)[C@H](CCCCN)NC(=O)[C@H](C)NC(=O)[C@H](C)NC(=O)[C@H](CCC(N)=O)NC(=O)CNC(=O)[C@H](CCC(=O)O)NC(=O)[C@H](CC(C)C)NC(=O)[C@H](Cc1ccc(O)cc1)NC(=O)[C@H](CO)NC(=O)[C@H](CO)NC(=O)[C@@H](NC(=O)[C@H](CC(=O)O)NC(=O)[C@H](CO)NC(=O)[C@@H](NC(=O)[C@H](Cc1ccccc1)NC(=O)[C@@H](NC(=O)CNC(=O)[C@H](CCC(=O)O)NC(=O)[C@H](C)NC(=O)N(N)Cc1c[nH]cn1)[C@@H](C)O)[C@@H](C)O)C(C)C)C(=O)N[C@@H](C)C(=O)N[C@@H](Cc1c[nH]c2ccccc12)C(=O)N[C@@H](CC(C)C)C(=O)N[C@H](C(=O)N[C@@H](CCCNC(=N)N)C(=O)NCC(=O)N[C@@H](CCCNC(=N)N)C(=O)NCC(=O)O)C(C)C |  |  | male CD-1 mouse, plasma | intravenous, 1 mg/kg, single dose | AUC(0-inf) | 2400 ng·h/mL |
| Cc1[nH]c(C)c(S(=O)(=O)Nc2ccc(S(F)(F)(F)(F)F)cc2)c1C(=O)N1CCC(F)(F)C1 |  | metabolic stability | rat, liver microsomes |  | half-life | 17.6 min |
| Cc1c2ccncc2c(C)c2c1[nH]c1ccccc12 | NCI-H187 | cell growth or viability, resazurin |  | 5 days | IC50 | 10.7 µM |
| O=C(Nc1ccc([N+](=O)[O-])cc1Cl)c1cc(Cl)ccc1O | HeLa-ACE2 | cell growth or viability, ATP luminescence |  | 72 h | CC50 | 8.73 µM |
| N=C(N)NCCC[C@H](NC(=O)[C@H](Cc1ccccc1)NC(=O)[C@H](CCC(N)=O)NC(=O)OCc1ccccc1)C(=O)c1nccs1 |  |  | female C57BL/6 mouse, plasma | intranasal, 5 mg/kg | AUC(0-inf) | 129 ng·h/mL |
| CC(=O)c1c(C)c2cnc(Nc3ccc(C4CCN(CCS(C)(=O)=O)CC4)cn3)nc2n(C2CCCC2)c1=O |  | metabolic stability | rat, liver S9 |  | half-life | 866 min |
